Assay results as given in article PMC12638245 (Nature Metabolism, 2025).

Assays:
circulating FGF21 = test: Serum FGF21 ELISA in mice given 5%; type: in vivo, mouse; settings: mice of each genotype, 5% (w/v) glycerol in drinking water for 2 days, vs water
Procedure, shortened: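 Mice aged 8–16 weeks, single-housed for 2 days on chow with water or 5% (w/v) glycerol. Blood taken at decapitation; serum spun 8,000g, 10 min, 4 °C. Sandwich ELISA: samples 2 h at room temperature, HRP-conjugated anti-FGF21 2 h, substrate 30 min, read at 450 nm with 570 nm correction. Haemolysed samples excluded; genotype-blinded analysis; two-way ANOVA with Tukey.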

[1] = tested on: hepatic ChREBP transcription programme; type: in vivo, mouse; settings: liver
Procedure, shortened: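 Mice aged 8–16 weeks, single-housed on chow with water or 5% (w/v) glycerol as the only drink for 2 days. Livers freeze-clamped in liquid nitrogen. RNA from 20 mg liver, DNase-treated, RIN >5.0; libraries from 150 ng RNA. Paired-end 150 bp sequencing, >20 million read pairs per sample. HTSeq counts, TMM normalisation in edgeR, GLMs with sequencing batch as covariate.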

[2] = tested on: hepatic G3P, hexose phosphates, pentose phosphates; test: Targeted LC-MS metabolomics of mouse liver; type: in vivo
Procedure, shortened: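 Freeze-clamped liver powder (2.0 mg) spiked with 13C3-G3P (2.28 µM final) or a 13C yeast extract internal standard (hexose/pentose phosphates). Boiling 25% 10 mM HEPES/75% ethanol extraction, 55 °C 5 min, sonication, spin at 16,100g, dried, diluted 20-fold. Ion-pair reversed-phase UHPLC (tributylamine/acetic acid, methanol gradient), negative-mode targeted MS2. G3P and hexose phosphates quantified; pentose phosphates relative only.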

ChREBP = settings: G3P added to HEK293T cells expressing ChREBP and MLX; cited from earlier work
[3] = genotype and/or addition of glycerol

| Compound | circulating FGF21 (circulating FGF21) | induction of ChREBP transcripts by glycerol ([1]; Slc25a13-/- Gpd2-/- double mutant) | Srebf1 expression ([1]; addition of glycerol) | induction of ChREBPα transcript by glycerol ([1]; wild-type and single mutant strains) | hepatic concentrations of hexose phosphates [2, 3] | relative levels of pentose phosphates in liver [2, 3] | hepatic G3P level ([2]; glycerol-exposed male mice, each of the four genotypes, vs water) | protection of ChREBP from thermal precipitation (ChREBP) |
| --- | --- | --- | --- | --- | --- | --- | --- | --- |
| OCC(O)CO [glycerol] | significantly elevated circulating FGF21 | no further induction | unaffected | two- to threefold | not altered | unaffected | tended to be higher | – |
| O=P(O)(O)OCC(O)CO (centres unmarked) [G3P, glycerol-3-phosphate] | – | – | – | – | – | – | – | protected ChREBP from thermal precipitation |
